Here are results for five compounds from ChEMBL document CHEMBL3593164, “Rational Design and Synthesis of Thioridazine Analogues as Enhancers of the Antituberculosis Therapy” (J Med Chem, 2015).

Structures are written as SMILES.

In assay [1] the test system is Mycobacterium tuberculosis. As to the kind of experiment: Inhibition of multidrug resistance efflux pump in Mycobacterium tuberculosis H37Rv assessed as reduction in rifampin MIC at 32 ug/ml after 7 days by two-dimensional broth microdilution checkerboard assay. In short, it runs like this: (§1)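 M. tuberculosis H37Rv two-dimensional broth microdilution checkerboard. MICs of INH, RIF, AMK, OFX or EtBr were determined without and with graded sub-inhibitory compound concentrations, starting at ½ MIC. Where MIC was undeterminable, the highest concentration still permitting growth was taken as ½ MIC. FIC = MIC of antibacterial in combination / MIC alone. FIC ≤0.25 was scored as synergism and ≥2 as antagonism.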
(In broth dilution the organism is exposed to a series of concentrations in liquid medium.)

In assay [2] the test system is Mycobacterium tuberculosis. The assay is described as follows: Inhibition of multidrug resistance efflux pump in Mycobacterium tuberculosis H37Rv assessed as rifampin MIC at 1 ug/ml after 7 days by two-dimensional broth microdilution checkerboard assay. The settings on record: 168 h. In short, it runs like this:
as §1

Assay [3] has as its system Mycobacterium tuberculosis. The assay is described as follows: Inhibition of multidrug resistance efflux pump in Mycobacterium tuberculosis H37Rv assessed as reduction in ofloxacin MIC at 64 ug/ml after 7 days by two-dimensional broth microdilution checkerboard assay. In short, it runs like this:
as §1

Assay [4] concerns Mycobacterium tuberculosis. As to the kind of experiment: Inhibition of multidrug resistance efflux pump in Mycobacterium tuberculosis H37Rv assessed as isoniazid MIC at 64 ug/ml after 7 days by two-dimensional broth microdilution checkerboard assay. The settings on record: 168 h.
The test system of assay [5] is Mycobacterium tuberculosis. The assay is described as follows: Inhibition of multidrug resistance efflux pump in Mycobacterium tuberculosis H37Rv assessed as ethidium bromide MIC at 16 ug/ml after 7 days by two-dimensional broth microdilution checkerboard assay. The settings on record: 168 h.
Assay [6] relates to Mycobacterium tuberculosis. The assay is described as follows: Inhibition of multidrug resistance efflux pump in Mycobacterium tuberculosis H37Rv assessed as ethidium bromide MIC at 2 ug/ml after 7 days by two-dimensional broth microdilution checkerboard assay. To be noted: 168 h.
The test system of assay [7] is Mycobacterium tuberculosis. As to the kind of experiment: Inhibition of multidrug resistance efflux pump in Mycobacterium tuberculosis H37Rv assessed as rifampin MIC at 4 ug/ml after 7 days by two-dimensional broth microdilution checkerboard assay. To be noted: 168 h.
Assay [8] has as its system Mycobacterium tuberculosis. The assay is described as follows: Inhibition of multidrug resistance efflux pump in Mycobacterium tuberculosis H37Rv assessed as reduction in amikacin MIC at 64 ug/ml after 7 days by two-dimensional broth microdilution checkerboard assay. In short, it runs like this: as §1
In assay [9] the test system is Mycobacterium tuberculosis. As to the kind of experiment: Inhibition of multidrug resistance efflux pump in Mycobacterium tuberculosis H37Rv assessed as reduction in ethidium bromide MIC at 64 ug/ml after 7 days by two-dimensional broth microdilution checkerboard assay.
The subject of assay [10] is Mycobacterium tuberculosis. The assay is described as follows: Inhibition of multidrug resistance efflux pump in Mycobacterium tuberculosis H37Rv assessed as isoniazid MIC at 32 ug/ml after 7 days by two-dimensional broth microdilution checkerboard assay. The settings on record: 168 h.
Assay [11] deals with Mycobacterium tuberculosis H37Rv. The assay is described as follows: Ratio of thioridazine to compound for Inhibition of multidrug resistance efflux pump in Mycobacterium tuberculosis H37Rv using ethidium bromide as substrate assessed as relative final fluorescence at 1/2 MIC by real-time fluorometry. In short, it runs like this:
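H37Rv cells were loaded with EtBr at 0.5 µg/mL with test compound at ½ MIC. Where the MIC exceeded the testable range, the last determinable concentration was taken as ½ MIC. EtBr retention was followed by real-time fluorometry and expressed as relative final fluorescence (RFF), with verapamil and thioridazine as controls.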

Assay [12] relates to Mycobacterium tuberculosis. As to the kind of experiment: Inhibition of multidrug resistance efflux pump in Mycobacterium tuberculosis H37Rv assessed as reduction in rifampin MIC at 16 ug/ml after 7 days by two-dimensional broth microdilution checkerboard assay. In short, it runs like this: as §1
The test system of assay [13] is Mycobacterium tuberculosis. The assay is described as follows: Inhibition of multidrug resistance efflux pump in Mycobacterium tuberculosis H37Rv assessed as reduction in rifampin MIC at 128 ug/ml after 7 days by two-dimensional broth microdilution checkerboard assay.
The test system of assay [14] is Mycobacterium tuberculosis. As to the kind of experiment: Inhibition of multidrug resistance efflux pump in Mycobacterium tuberculosis H37Rv assessed as reduction in rifampin MIC at 8 ug/ml after 7 days by two-dimensional broth microdilution checkerboard assay. In short, it runs like this: as §1
Assay [15] concerns Mycobacterium tuberculosis. The assay is described as follows: Inhibition of multidrug resistance efflux pump in Mycobacterium tuberculosis H37Rv assessed as reduction in ethidium bromide MIC at 256 ug/ml after 7 days by two-dimensional broth microdilution checkerboard assay. In short, it runs like this:
as §1

The test system of assay [16] is Mycobacterium tuberculosis. As to the kind of experiment: Inhibition of multidrug resistance efflux pump in Mycobacterium tuberculosis H37Rv assessed as reduction in ofloxacin MIC at 256 ug/ml after 7 days by two-dimensional broth microdilution checkerboard assay. In short, it runs like this:
as §1

For assay [17], the system named is Mycobacterium tuberculosis. The assay is described as follows: Inhibition of multidrug resistance efflux pump in Mycobacterium tuberculosis H37Rv assessed as reduction in isoniazid MIC at 256 ug/ml after 7 days by two-dimensional broth microdilution checkerboard assay. In short, it runs like this: as §1
The subject of assay [18] is Mycobacterium tuberculosis. The assay is described as follows: Inhibition of multidrug resistance efflux pump in Mycobacterium tuberculosis H37Rv assessed as reduction in amikacin MIC at 256 ug/ml after 7 days by two-dimensional broth microdilution checkerboard assay. In short, it runs like this: as §1
Assay [19] relates to Mycobacterium tuberculosis. As to the kind of experiment: Inhibition of multidrug resistance efflux pump in Mycobacterium tuberculosis H37Rv assessed as amikacin MIC at 1.88 ug/ml after 7 days by two-dimensional broth microdilution checkerboard assay. The settings on record: 168 h. In short, it runs like this:
(§2)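 M. tuberculosis H37Rv ATCC27294. MICs of INH, RIF, AMK, OFX and EtBr were determined alone and with sub-inhibitory concentrations of test compound by two-dimensional broth microdilution checkerboard. Where a compound's MIC was not determinable, the highest concentration still allowing growth was taken as ½ MIC. FIC = MIC in combination / MIC alone. FIC ≤0.25 was scored as synergism and ≥2 as antagonism.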

In assay [20] the test system is Mycobacterium tuberculosis. As to the kind of experiment: Inhibition of multidrug resistance efflux pump in Mycobacterium tuberculosis H37Rv assessed as amikacin MIC at 0.94 ug/ml after 7 days by two-dimensional broth microdilution checkerboard assay. To be noted: 168 h. In short, it runs like this:
as §2

Assay [21] relates to Mycobacterium tuberculosis. The assay is described as follows: Inhibition of multidrug resistance efflux pump in Mycobacterium tuberculosis H37Rv assessed as isoniazid MIC at 3.75 ug/ml after 7 days by two-dimensional broth microdilution checkerboard assay. To be noted: 168 h. In short, it runs like this:
as §1

The test system of assay [22] is Mycobacterium tuberculosis. As to the kind of experiment: Inhibition of multidrug resistance efflux pump in Mycobacterium tuberculosis H37Rv assessed as isoniazid MIC at 0.47 ug/ml after 7 days by two-dimensional broth microdilution checkerboard assay. To be noted: 168 h. In short, it runs like this: as §2
In assay [23] the test system is Mycobacterium tuberculosis. The assay is described as follows: Inhibition of multidrug resistance efflux pump in Mycobacterium tuberculosis H37Rv assessed as rifampin MIC at 0.12 ug/ml after 7 days by two-dimensional broth microdilution checkerboard assay. To be noted: 168 h. In short, it runs like this:
as §2

Assay [24] concerns Mycobacterium tuberculosis. As to the kind of experiment: Inhibition of multidrug resistance efflux pump in Mycobacterium tuberculosis H37Rv assessed as amikacin MIC at 0.47 ug/ml after 7 days by two-dimensional broth microdilution checkerboard assay. To be noted: 168 h. In short, it runs like this:
as §2

Assay [25] relates to Mycobacterium tuberculosis. As to the kind of experiment: Inhibition of multidrug resistance efflux pump in Mycobacterium tuberculosis H37Rv assessed as reduction in isoniazid MIC at 7.5 ug/ml after 7 days by two-dimensional broth microdilution checkerboard assay. In short, it runs like this: as §1
Assay [26] deals with Mycobacterium tuberculosis. The assay is described as follows: Inhibition of multidrug resistance efflux pump in Mycobacterium tuberculosis H37Rv assessed as ofloxacin MIC at 0.47 ug/ml after 7 days by two-dimensional broth microdilution checkerboard assay. The settings on record: 168 h. In short, it runs like this: as §2
For assay [27], the system named is Mycobacterium tuberculosis. The assay is described as follows: Inhibition of multidrug resistance efflux pump in Mycobacterium tuberculosis H37Rv assessed as rifampin MIC at 1.88 ug/ml after 7 days by two-dimensional broth microdilution checkerboard assay. The settings on record: 168 h. In short, it runs like this:
as §2

The test system of assay [28] is Mycobacterium tuberculosis. The assay is described as follows: Inhibition of multidrug resistance efflux pump in Mycobacterium tuberculosis H37Rv assessed as amikacin MIC at 3.75 ug/ml after 7 days by two-dimensional broth microdilution checkerboard assay. To be noted: 168 h. In short, it runs like this:
as §2

The test system of assay [29] is Mycobacterium tuberculosis. The assay is described as follows: Inhibition of multidrug resistance efflux pump in Mycobacterium tuberculosis H37Rv assessed as isoniazid MIC at 7.5 ug/ml after 7 days by two-dimensional broth microdilution checkerboard assay. The settings on record: 168 h. In short, it runs like this: as §1

By MIC is commonly meant the lowest concentration found to suppress growth. `CN1CCCCC1CCn1c2ccccc2c2ccccc21` (racemic): the “fold change (FC)” value in assay [1] is given as 16; in [3] it was over 128; in assay [8], over 128; in assay [9], over 64. In addition, the minimum inhibitory concentration (MIC) in assay [2] was 1 µg/mL; in assay [4] it was under 0.078 ng/mL; in [5] it was 6.25 µg/mL; in assay [6], 12.5 µg/mL; in assay [7], 1 µg/mL; in assay [10], 0.05 µg/mL.
Turning to `COc1ccc(N(CCC2CCCCN2C)C(C)C)cc1OC` (racemic), the “fold change (FC)” value in assay [1], in assay [12], in [13] and in assay [14] was 4 throughout. Besides, the Ratio IC50 in assay [11] stood at 2. The MIC was 100 ng/mL in assay [4], 12.5 µg/mL in assay [5], 0.25 µg/mL in [7] and 0.1 µg/mL in [10].
With `CN1CCCCC1CCn1ccc2ccc(Br)cc21` (racemic), the “fold change (FC)” value in assay [1] is listed as 32; in assay [15], over 164; in [3] it was over 128; in [12], 16; in [16], over 128; in [17] it was over 128. The “fold change (FC)” value in assay [13] is on record as over 164; in assay [18], over 128; in [14] it was 4; in assay [8], over 128; in assay [9], 8. Further, the Ratio IC50 in assay [11] is 2. Further, the MIC was determined as 50 ng/mL in assay [4], 12.5 µg/mL in assay [5], 0.5 µg/mL in assay [7] and 0.1 µg/mL in assay [10].
With `CN1CCCCC1CCn1cnc2ccccc21` (racemic), the “fold change (FC)” value is given as over 64 in assay [15], over 128 in assay [16], over 128 in assay [17] and over 128 in assay [18]. Besides, the Ratio IC50 in assay [11] is 2. Also, the MIC in assay [4] came to 100 ng/mL; in assay [5], 12.5 µg/mL; in assay [7] it was 0.5 µg/mL; in assay [10] it was 0.1 µg/mL.
Consider `CSc1ccc2c(c1)N(CCC1CCCCN1C)c1ccccc1S2` (stereo not given) [THIORIDAZINE], for which the MIC in [19] stood at 1 µg/mL; in [20] it was 1 µg/mL; in assay [21] it was 0.05 µg/mL; in assay [22], 0.1 µg/mL; in assay [23], 1 µg/mL; in [24] it was 1 µg/mL. Besides, the MIC in assay [26] is 1 µg/mL; in assay [27] it was 1 µg/mL; in assay [28], 1 µg/mL; in [29], under 0.00078 µg/mL. In addition, the “fold change (FC)” value in assay [25] is over 128.
